# A selection: hits, their analogues and other compounds. The true share with any hit is near 5.1%.
# APP 5'UTR act – activates APP 5'UTR luciferase reporter; SH-SY5Y APP 5'UTR luciferase reporter, luminescence; zero percent = DMSO vehicle wells; activation, % at 2 µM; 190,000 compounds, 1% hits; AID 1276;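 active = activation above a set limit, based on mean plus 3 SD of controls, cut at about 140% in these data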
# STAT1 act – STAT1 signaling activation; NIH 3T3 STAT1-luciferase reporter, IFN-gamma, luminescence; 100% = IFN-gamma alone, no compound; AID 932; activation (% of control), % at 5.5 µM; 200,000 compounds, 2.6% hits;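 active = activation above the screen-wide mean activation plus 3 SD, cut at about 130% in these data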;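 also: raw ratio to IFN-gamma control signal so 100% means no change and 0% no light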
# STAT1 inh – inhibitors of IFN-gamma induced STAT1 signaling; 200,000 compounds, 0.35% hits; inhibition, % at 5.5 µM; NIH 3T3 STAT1-luciferase reporter, luminescence; AID 920;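 active = inhibition above a set limit, the mean inhibition across all tested compounds plus 3 SD, cut at about 34% in these data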;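 also: 0% = IFN-gamma with DMSO and 100% = IFN-gamma with 300 µM nifuroxazide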
# STAT3 inh-1 – reduces IL-6 driven STAT3 reporter signal | U3A cells, IL-6 STAT3-luciferase reporter, luminescence; host cell line lacks STAT1 | inhibition, % at 5.5 µM | 190,000 compounds, 0.89% hits;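 active = inhibition above the mean inhibition across all screened compounds plus 3 SD, cut at about 44% in these data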;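 also: 0% = DMSO only wells and 100% = 100 µM nifuroxazide control wells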
# STAT3 act – increases IL-6 driven STAT3 reporter signal; 190,000 compounds, 0.91% hits; U3A cells, IL-6 STAT3-luciferase reporter, luminescence; 100% = signal with IL-6 EC80 alone; activation (% of control), % at 5.6 µM; AID 871;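 active = activation above the screen-wide mean of compound activation plus 3 SD, cut at about 130% in these data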;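 also: 0% = background luminescence of wells with medium and substrate only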
#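 Test system: Human STAT1-deficient U3A cells with stable STAT3-luciferase reporter | Also added: Interleukin-6, 33 ng/mL | Timing: Compound pre-incubation 1 h before IL-6, then 6 h stimulation at 37 °C | Technique: Luciferase reporter luminescence | Read-out: Percent of IL-6-only median luminescence | Benchmarks: IL-6-only wells as 100% reference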
# NF-kB neuron act – raises NF-kB expression in human neuronal cells. AID 1239. NF-kB reporter expression; stronger effect = higher value. 190,000 compounds, 1.6% hits. fold change at 12.5 µM; in the data active = fold change above about 3.3
# STAT3 inh-2 – confirmation of STAT3 signaling inhibitors. shares compounds with STAT3 inh-1. U3A cells, IL-6 STAT3 luciferase reporter, luminescence; cell line lacks STAT1. inhibition, % at 5.7 µM. 1,200 compounds, 45% hits. AID 1265;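 active = inhibition above the hit cutoff computed for the primary STAT3 screen, cut at about 44% in these data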;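 also: 0% = IL-6 plus DMSO and 100% = IL-6 plus nifuroxazide control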
# NFkB inh STAT3ct – NF-kappaB inhibition in STAT3 inhibitor counter-screen. shares compounds with STAT3 inh-1. inhibition, % at 5.7 µM. HEK293T NF-kB luciferase reporter, TNF-alpha induced. 1,200 compounds, 36% hits;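 active = inhibition above the mean of solvent-only control wells plus 3 SD, cutoff set per campaign, cut at about 13% in these data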;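 also: 0% = TNF-alpha with DMSO and 100% = TNF-alpha with MG high control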
# STAT1 inh 2 – inhibits STAT1, counter-screen to STAT3 inhibitors. 1,200 compounds, 27% hits. NIH 3T3 STAT1-luciferase reporter, IFN-gamma induced, luminescence. shares compounds with STAT3 inh-1. inhibition, % at 5.7 µM;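 active = inhibition above the mean plus 3 SD of solvent-only control wells, limit set per screening run, cut at about 16% in these data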;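 also: 0% = DMSO with IFN-gamma and 100% = nifuroxazide control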
# * marks the source's active call; other numbers are inactive results; / = no result given.
SMILES,APP 5'UTR act,STAT1 act,STAT1 inh,STAT3 inh-1,STAT3 act,NF-kB neuron act,STAT3 inh-2,NFkB inh STAT3ct,STAT1 inh 2
Fc1ccc(Sc2ccccc2CNC2=NCCN2)cc1,14,88,13,46*,63,1.3,29,-7,13
Fc1ccccc1SCc1nnc(-c2ccccc2Br)o1,161*,112,-15,20,86,7.2*,/,/,/
CCOc1cccc(C(=O)NC(=S)Nc2ccc(Cl)cc2C(=O)O)c1,1,102,-6,-6,109,0.99,/,/,/
O=C(NCCSc1c[nH]c2ccccc12)c1c(F)cccc1F,-1,108,-10,/,/,1.2,/,/,/
COc1ccc(/C=N/NC(=S)Nc2ccccc2[N+](=O)[O-])cc1O,206*,102,-3,94*,22,0.43,83*,-6,-13
Clc1ccccc1Nc1nnc(-c2ccncc2)s1,160*,131*,-35,60*,50,4.2*,36,20*,-73
OC1(c2ccc(OC(F)F)cc2)CSC(=Nc2cccnc2)N1C1CC1 (stereo not given),-3,87,15,53*,60,0.96,40,3,10
O=C(/C=C/c1ccccc1)C1C(=O)c2ccccc2C1=O,61,111,-12,-8,102,2.6,/,/,/
COc1ccc(NC(=O)CSc2nnc(-c3cccs3)n2C)cc1OC,2,95,4,11,95,0.99,/,/,/
Cc1cc(Nc2cccc([N+](=O)[O-])c2)n2c(nc3ccccc32)c1C#N,-9,101,8,80*,32,1,73*,46*,55*
CCc1c(C)[nH]c2nc3ccccc3n2c1=O,-25,104,-4,-3,108,1,/,/,/
COCCSc1ccccc1C(=O)NCc1cccnc1,4,99,-1,7,98,1.2,/,/,/
C/C(=N\NC(=O)c1ccc([N+](=O)[O-])cc1Cl)c1ccccc1,25,126,-30,-7,110,1.8,/,/,/
COCCn1nnnc1C(CC(C)C)N1CCN(c2cccc(OC)c2)CC1 (stereo not given),-15,105,-4,-7,112,5.8*,/,/,/
CC(=O)CSc1nc2cc3c(cc2cc1C#N)OCCO3,101,86,13,78*,36,5.7*,28,1,-94
O=C(Nc1nc(-c2ccc(S(=O)(=O)N3CCOCC3)cc2)cs1)c1ccccc1,5,77,25,50*,59,0.44,44*,18*,24*
C#CC(=O)N(c1ccc(OC)c(OC)c1)C(C(=O)NC1CCCC1)c1cccs1 (stereo not given),-17,68,36*,108*,15,0.13,89*,19*,32*
COc1nc(-c2ccc(Cl)cc2)ccc1-c1noc(-c2ccco2)n1,1,102,-3,3,98,1.3,/,/,/
CCOc1ccc(-c2nc(-c3ccccc3C)no2)cc1,78,122,-24,46*,65,/,14,-20,-119
COC(=O)Cc1[nH]n(-c2nc3ccccc3s2)c(=O)c1C(C)=Nc1ccc(C)cc1,47,80,21,100*,16,1.1,68*,64*,-10
CC(C)CCn1c(=O)c2ccccc2n2c(CN3CCOCC3)nnc12,31,92,8,-7,110,1.4,/,/,/
CCOC(=O)CSc1nc2cc3c(cc2cc1C)OCO3,-6,101,-3,15,89,1.4,/,/,/
Cc1cc(C)c(C#N)c(SCc2nnc(-c3ccccc3)o2)n1,44,89,12,67*,46,0.23,12,-3,-86
COCCn1c(SCC(=O)Nc2sccc2C(N)=O)nc2cc(Cl)ccc2c1=O,-6,88,13,21,86,0.77,/,/,/
Cc1sc2ncnc(NCC(C)(C)N3CCOCC3)c2c1C,-9,80,24,47*,61,0.71,56*,16*,18*
SMILES,APP 5'UTR act,STAT1 act,STAT1 inh,STAT3 inh-1,STAT3 act,NF-kB neuron act,STAT3 inh-2,NFkB inh STAT3ct,STAT1 inh 2
CCOC(=O)c1sc2nc(CC(=O)OC)nc(NCc3ccc(Cl)cc3)c2c1C,5,95,6,44*,66,0.87,50*,12,14
O=C(C1CCN(S(=O)(=O)c2cccc3cccnc23)CC1)N1CCN(c2ccc(Cl)cc2)CC1,-15,77,26,47*,65,0.65,30,14*,24*
Cc1ccnc(NC(=O)/C=C/c2ccccc2Cl)c1,186*,121,-23,55*,55,8.7*,28,-9,-100
CN=C1S/C(=C\c2cc(C)n(-c3ccccc3F)c2C)C(=O)N1C,120,100,0,56*,58,0.61,22,-24,-98
Cc1nc2ccc(NC(=O)c3cc(S(=O)(=O)N(C)c4ccccc4)ccc3Cl)cc2s1,-11,81,21,55*,56,0.81,64*,26*,27*
COC(=O)COc1ccc(NS(=O)(=O)c2cccc([N+](=O)[O-])c2)cc1,-4,108,-10,4,103,1.4,/,/,/
CCC(=O)Nc1cccc2cccnc12,9,98,2,9,93,1.1,/,/,/
CC(=O)c1ccc(NC(=S)Nc2cccc(S(=O)(=O)Nc3c(C)n(C)n(-c4ccccc4)c3=O)c2)cc1,17,107,-10,20,86,1,/,/,/
Cc1cccc(NC(=O)CCCn2cc([N+](=O)[O-])cn2)n1,-25,102,-1,-2,106,1.3,/,/,/
C=CCN=c1scc(-c2ccc3c(c2)NC(=O)CO3)n1/N=C(\C)c1ccccn1,-52,80,21,75*,39,0.75,74*,18*,22*
O=C(Nc1ccc(-c2nc3cccnc3s2)cc1)C1CCCO1 (stereo not given),76,79,23,84*,27,2.7,66*,16*,-14
O=C(NC1c2ccccc2-c2ccccc21)N1CCCCC1,7,101,-2,52*,61,1.1,35,17*,3
O=C(CSCCO)Nc1ccc(C23CC4CC(CC(C4)C2)C3)cc1,-9,124,-18,44*,66,0.9,33,22*,-29
CCc1nc(C)cn1S(=O)(=O)c1cc(C)c(OC)c(C)c1C,20,81,21,54*,57,0.89,45*,10,17*

# Screening data deposited in PubChem by several laboratories.
